Experimental data as given in the RNAGym collection of RNA variant scans (doi:10.1126/science.aae0568).
This sample holds only a part of the variants without activity.

B1: tRNA (parent)
chain: GUUCCGUUGGCGUAAUGGUAACGCGUCUCCCUCCUAAGGAGAAGACUGCGGGUUCGAGUCCCGUACGGAACG

Variants of: B1
Test: yeast fitness relative to wild type (ratio to wild type); higher = fitter; tRNA-Arg(CCU), competitive growth, 37 C, YPD
Summary of the method: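 Variants of the tRNA-Arg(CCU) gene were chemically synthesised with a 3% per-site mutation rate across 69 sites and placed at the native genomic locus in Saccharomyces cerevisiae. Six parallel replicates of the pooled strains were competed in YPD at 37°C for 24 hours, and gene amplicons from the start and end populations were read by 100-nucleotide paired-end sequencing. Darwinian fitness relative to wild type was derived from changes in genotype frequencies. Genotypes required ≥ 100 starting reads, and estimates < 0.5 were set to 0.5.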

Variant	yeast fitness
C11G C27G C30G A70C	0.689
C11G C34U G44C G50C C66U	≤ 0.5
C11G C31U U35A A37G A40C U47C U64G	≤ 0.5
C11G C24U G48C	0.541
C11G C27U C33G A65C	≤ 0.5
C11G C34G A37U	≤ 0.5
C11G C55A G63A	0.553
C11G C24U A42G A65G	≤ 0.5
C11G C24A A43C	≤ 0.5
C11G C30G C31G U32A	≤ 0.5
C11G C30U G41C G50A G67C	≤ 0.5
C11G C27A C66A	≤ 0.5
C11G C30U U54A	≤ 0.5
C11G C27U U32A G52A C60U A70C	≤ 0.5
C11G C24A U28G G63A	0.586
C11G C31G U47C C55G	≤ 0.5
C11G C29G G50C	≤ 0.5
C11G C34U C55U	≤ 0.5
C11G C61G C62G	≤ 0.5
C11G C34U A42C C61A A70U	≤ 0.5
C11G C34A A36U C60A	≤ 0.5
C11G C29U C30U	≤ 0.5
C11G C30U U35A U53G A70C	≤ 0.5
C11G C55U	≤ 0.5

Variant	yeast fitness
C11G C55A	0.756
C11G C27U A43C A65G	≤ 0.5
C11G C31G A42U	0.527
C11G C60U C62G A70G	≤ 0.5
C11G C27U U28A G52A C55U	≤ 0.5
C11G C24U C30U U54A	≤ 0.5
C11G C31U A42U A70U	≤ 0.5
C11G C24U A69C	≤ 0.5
C11G C31U C61G	0.64
C11G C27G C29G C34U	0.599
C11G C29G C31G U54C U64A	≤ 0.5
C11G C30U U35A U53G C62U	≤ 0.5
C11G C24U U28C C62A	≤ 0.5
C11G C34A U53A	0.609
C11G C34G A65U	≤ 0.5
C11G C33U U59C	0.66
C11G C22A C31U A42G C66U	≤ 0.5
C11G C49U G58C C61A A65U	≤ 0.5
C11G C34G C55G	≤ 0.5
C11G C49U C61A A70G	≤ 0.5
C11G C27A G38A A65C	0.557
C11G C22U A40G C60G G63C	≤ 0.5
C11G C24G A42U	≤ 0.5
C11G C29A A43C	0.572

Variant	yeast fitness
C11G C24A U28G	≤ 0.5
C11G C46A C61G A65G	≤ 0.5
C11G C66G G68C	≤ 0.5
C11G C33G A57U	≤ 0.5
C11G C31G C55A	0.618
C11G C30U A65G	0.595
C11G C30G C34A A37C C46U	≤ 0.5
C11G C34A C60A	≤ 0.5
C11G C34A G41C G51C G56A	≤ 0.5
C11G C29U C30U U54A	≤ 0.5
C11G C22U C24G C30G	≤ 0.5
C11G C29G C31G	≤ 0.5
C11G C46A A65G	≤ 0.5
C11G C22U A70U	≤ 0.5
C11G C33U	≤ 0.5
C11G C33A G50C	≤ 0.5
C11G C24G C27G G48C	≤ 0.5
C11G C34G U59C	≤ 0.5
C11G C24U C34G	≤ 0.5
C11G C29U C31U C34U C62A C66U	≤ 0.5
C11G C22G C24U G50C	≤ 0.5
C11G C46G G50C	0.694
C11G C22U U53C	≤ 0.5
C11G C31A G38C C55U G58A	0.577

Variant	yeast fitness
C11G C49U G63A	≤ 0.5
C11G C30G C49U C61G A70G	≤ 0.5
C11G C22G C27G C49U C62U	≤ 0.5
C11G C29G U35C U47A G68C	≤ 0.5
C11G C27G C55A	≤ 0.5
C11G C30U A45G A57U C62U	≤ 0.5
C11G C33A A40G C62A G67C	≤ 0.5
C11G C29G	0.84
C11G C29U	0.557
C11G C29A A43C U64C	≤ 0.5
C11G C29U A57G	≤ 0.5
C11G C22G C62U	≤ 0.5
C11G C49U G58C	0.597
C11G C24G	≤ 0.5
C11G C24U	0.583
C11G C24G G44C	≤ 0.5
C11G C24U G25A U47G	≤ 0.5
C11G C29A A43C C66A	≤ 0.5
C11G C46U G51A	0.649
C11G C27U A37U G44A C62A	0.511
C11G C24U A42G	≤ 0.5
C11G C46U A65U	0.561
C11G C46U G51C C66G	≤ 0.5
C11G C29U U35C A36C	≤ 0.5

Variant	yeast fitness
C11G C22U A40G C55G C61G	≤ 0.5
C11G C22U G63C	≤ 0.5
C11G C22G A37G C60A A70G	≤ 0.5
C11G C33G C62G	≤ 0.5
C11G C46G C62A	≤ 0.5
C11G C34U C62G	0.542
C11G C60G C61U	0.555
C11G C29G C31G A37U	0.674
C11G C29A U35G A43G A70C	≤ 0.5
C11G C55U C61A	0.546
C11G C34A G44A C46U G68A	≤ 0.5
C11G C34G	0.524
C11G C34U	0.672
C11G C34A	0.585
C11G C24G C55U A65U	≤ 0.5
C11G C61U	0.656
C11G C61G	0.705
C11G C61A	0.546
C11G C61G A69U	≤ 0.5
C11G C29U A45C C66G	≤ 0.5
C11G C22U C30A	≤ 0.5
C11G C27A G38A C55G	≤ 0.5
C11G C34A G58C C60G	0.84
C11G C27U A43C C61G	≤ 0.5

Variant	yeast fitness
C11G C49U A70G	0.573
C11G C24G G52C C55G	0.813
C11G C29U U59A A69U	≤ 0.5
C11G C27U A37U C49U	≤ 0.5
C11G C46A C49U U54C C60U	≤ 0.5
C11G C46U C62U	≤ 0.5
C11G C30G C33A A57C C61A	0.583
C11G C27U C33U	0.584
C11G C29U U47C C66A	≤ 0.5
C11G C27U G56A A57G	≤ 0.5
C11G C34A A36U G48A G52C C60A C62U	≤ 0.5
C11G C24U A42U A43U	0.653
C11G C24U C31G C33U A43U	≤ 0.5
C11G C30U	0.643
C11G C30G	≤ 0.5
C11G C24U A42U A43U C66U	≤ 0.5
C11G C29U C61A A65C	≤ 0.5
C11G C27U	0.706
C11G C27A	0.715
C11G C30A C62G G68C	≤ 0.5
C11G C46U C49A C55U	0.661
C11G C30G A37U G41A U53C A69U	0.516
C11G C49U C66U	≤ 0.5
C11G C24G C29U C62G C66A	≤ 0.5

Variant	yeast fitness
C11G C31U C33A C66U	≤ 0.5
C11G C27A C46G G50A C61U	≤ 0.5
C11G C24U G48A G67U A69C	≤ 0.5
C11G C34U G44C G50C U53C	≤ 0.5
C11G C22U A40C C46U C60A	≤ 0.5
C11G C24U C49A	0.547
C11G C22G	0.675
C11G C22U	0.653
C11G C27U A43C	0.502
C11G C62U C66U	≤ 0.5
C11G C30U C34U	≤ 0.5
C11G C24U G25A A42G	≤ 0.5
C11G C30U C46G G58C	0.617
C11G C27U C33U C62G	≤ 0.5
C11G C62U	0.579
C11G C29G A40G G41A C49A C62G	0.751
C11G C29G A45U	≤ 0.5
C11G C24A C66U	≤ 0.5
C11G C27G C31A C60G	≤ 0.5
C11G C34G A36C	≤ 0.5
C11G C31A G39A G48A C61U A65C	0.56
C11G C29A A40U	≤ 0.5
C11G C30U G39A A45C C49U	0.614
